Laboratory results taken from ChEMBL document CHEMBL1124179, “Nucleotide derivatives of 2,7-diaminomitosene” (1988).
Blank lines part the entries; values can stand above or below the molecule they belong to.

Key:
L1210 [1] = test: Uptake of a initial concentration of 10 ug/mL of compound in medium by L1210 cells after 30 min expressed as drug concentration in cells; format: functional, cell-based; settings: Mus musculus
Outline: (§1)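 Cultured L1210 leukemia cells were incubated with drug in medium for set times. Cells were then washed in phosphate buffered saline and lysed by sonication in distilled water. Drug in the lysate was measured by HPLC on a short C18 column with methanol-water (65:35), against a peak-height standard curve that was linear over the range. Experiments were run in duplicate.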

L1210 [2] = test: Uptake of a initial concentration of 10 ug/mL of compound in medium by L1210 cells after 10 min expressed as drug concentration in cells; format: functional, cell-based; settings: Mus musculus; outline: as §1
L1210 [3] = test: Uptake of a initial concentration of 100 ug/mL of compound in medium by L1210 cells after 10 min expressed as drug concentration in cells; format: functional, cell-based; settings: Mus musculus; outline: as §1
L1210 [4] = test: Inhibition of L1210 leukemia cells, after exposure to compound for period of 1 hr; format: functional; settings: Mus musculus, L1210, 1 h; read-out: ID50 (the source's name)
Outline: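 Soft-agar colony-forming assay using L1210 murine lymphocytic leukemia cells at 4×10^4/mL. Drug exposure was either 1 h or continuous, with continuous dosing done by adding drug to the final plating medium (RPMI 1640, 10% fetal bovine serum, 1% penicillin/streptomycin, 0.3% agar). Read-out is percent survival of colony-forming cells, as the mean of six values (three plates in each of two experiments). ID50 is given as molar concentration.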

L1210 [5] = test: Uptake of a initial concentration of 10 ug/mL of compound in medium by L1210 cells after 60 min expressed as drug concentration in cells; format: functional, cell-based; settings: Mus musculus; outline: as §1
L1210 [6] = test: Uptake of a initial concentration of 100 ug/mL of compound in medium by L1210 cells after 60 min expressed as drug concentration in cells; format: functional, cell-based; settings: Mus musculus; outline: as §1
L1210 [7] = test: Uptake of a initial concentration of 100 ug/mL of compound in medium by L1210 cells after 30 min expressed as drug concentration in cells; format: functional, cell-based; settings: Mus musculus; outline: as §1
L1210 [8] = test: The compound was evaluated for survival of L1210 cells, when compound was exposed for a period of 1 hr 1X (10e -5)M conc; format: functional, Mus musculus
Outline: (§2)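 L1210 murine lymphocytic leukemia cells at 4×10^4/mL were exposed to drug for 1 h and then cloned in soft agar. The plating medium was RPMI 1640 with 10% fetal bovine serum, 1% penicillin-streptomycin and 0.3% agar. Read-out was percent survival of colony-forming cells, taken as the mean of six values (three plates in each of two experiments).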

L1210 [9] = test: The compound was evaluated for survival of L1210 cells, when compound was exposed for a period of 1 hr 5*(10e -5)M conc; format: functional, Mus musculus; outline: as §2
L1210 [10] = test: The compound was evaluated for survival of L1210 cells, when compound was exposed for a period of […] 1X (10e -7)M conc; format: functional, Mus musculus
Outline: (§3)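 In a soft-agar colony-forming assay, L1210 murine lymphocytic leukemia cells (4×10^4/mL) were exposed to drug continuously, with drug added to the final plating medium. That medium was RPMI 1640 with 10% fetal bovine serum, 1% penicillin-streptomycin and 0.3% agar. Read-out was percent survival of colony-forming cells, given as the mean of six values (three plates, two experiments).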

L1210 [11] = test: The compound was evaluated for survival of L1210 cells, when compound was exposed for a period of […] 1X (10e -9)M conc; format: functional, Mus musculus; outline: as §3
L1210 [12] = test: The compound was evaluated for survival of L1210 cells, when compound was exposed for a period of […] 5*(10e -8)M conc; format: functional, Mus musculus; outline: as §3
L1210 [13] = test: The compound was evaluated for survival of L1210 cells, when compound was exposed for a period of 1 hr 1X (10e -6)M conc; format: functional, Mus musculus; outline: as §2
L1210 [14] = test: The compound was evaluated for survival of L1210 cells, when compound was exposed for a period of […] 1X (10e -8)Mconc; format: functional, Mus musculus; outline: as §3
L1210 [15] = test: The compound was evaluated for survival of L1210 cells, when compound was exposed for a period of 1 hr 1X (10e -7)Mconc; format: functional, Mus musculus; outline: as §2

IC50 (L1210 [4]): 13.3 µM
Structure (SMILES): CC1=C(N)C(=O)c2c(COC(N)=O)c3n(c2C1=O)CC(N)C3OP(=O)(O)OC[C@H]1O[C@@H](n2ccc(=O)[nH]c2=O)[C@H](O)[C@@H]1O (some centres undefined)
Concentration (L1210 [1]): 1 µg/mL | Concentration (L1210 [2]): 8 µg/mL | Concentration (L1210 [3]): 20 µg/mL | Concentration (L1210 [5]): 2.5 µg/mL | Concentration (L1210 [6]): 1 µg/mL | Concentration (L1210 [7]): 20 µg/mL

IC50 (L1210 [4]): 14 µM
Structure (SMILES): CC1=C(N)C(=O)c2c(COC(N)=O)c3n(c2C1=O)CC(N)C3OP(=O)(O)OC[C@H]1O[C@@H](n2cc(F)c(=O)[nH]c2=O)C[C@@H]1O (some centres undefined)

Structure (SMILES): CO[C@@]12[C@H](COC(N)=O)C3=C(C(=O)C(C)=C(N)C3=O)N1C[C@@H]1N[C@@H]12.O=c1[nH]c(=O)n([C@H]2C[C@H](O)[C@@H](CO)O2)cc1F
Survival (L1210 [8]): 1% | Survival (L1210 [9]): 2% | Survival (L1210 [10]): 3% | Survival (L1210 [11]): 84% | Survival (L1210 [12]): 42% | Survival (L1210 [13]): 48% | Survival (L1210 [14]): 70% | Survival (L1210 [15]): 100%

Structure (SMILES): CC1=C(N)C(=O)c2c(COC(N)=O)c3n(c2C1=O)CC(N)C3[18OH] (centres undefined)
IC50 (L1210 [4]): 62 µM

Structure (SMILES): O=c1[nH]c(=O)n([C@H]2C[C@H](O)[C@@H](CO)O2)cc1F [FLOXURIDINE]
Survival (L1210 [8]): 92% | Survival (L1210 [9]): 89% | Survival (L1210 [10]): 62% | Survival (L1210 [11]): 100% | Survival (L1210 [12]): 68% | Survival (L1210 [13]): 94% | Survival (L1210 [14]): 76% | Survival (L1210 [15]): 98%

Structure (SMILES): CO[C@@]12[C@H](COC(N)=O)C3=C(C(=O)C(C)=C(N)C3=O)N1C[C@@H]1N[C@@H]12 [MITOMYCIN]
Survival (L1210 [8]): 1% | Survival (L1210 [9]): 2% | Survival (L1210 [10]): 7% | IC50 (L1210 [4]): 3.1 µM | Survival (L1210 [11]): 98% | Survival (L1210 [12]): 73% | Survival (L1210 [13]): 52% | Survival (L1210 [14]): 100% | Survival (L1210 [15]): 89%
